Experimental data: ChEMBL document CHEMBL4513216, “Probing the Open Global Health Chemical Diversity Library for Multistage-Active Starting Points for Next-Generation Antimalarials” (ACS Infect Dis, 2020)

Experiment: Toxicity liver stage against HepG2, at 10uM
Type: cell-based
Design: test concentration 10 uM, cell line HepG2-A16-CD81EGFP
Settings: human, HepG2-A16-CD81EGFP cells; read-out: INHIBITION
Method in brief: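 Uninfected HepG2-A16-CD81EGFP cells, 3 × 10^3 per well, 1536-well, plated on prespotted compound at 10 μM final, parasite-free screening media added to match infected plates; puromycin 10 μM positive, DMSO 0.5% negative; run in parallel with 48 h PbLuc assay at 37 °C, 5% CO2; viability by CellTiter-Glo luminescence, normalized to controls.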

Row | Structure (SMILES) | cytotoxicity at 10 µM [%]
1 | O=C(Cc1ccco1)N1C[C@@H]2COC[C@]2(COCC2CCOCC2)C1 | -102
2 | NC(=O)CN1CCC(c2cccc(Oc3ccccc3)n2)CC1 | -4.72
3 | O=C(Cc1csc(-c2ccoc2)n1)NCCC(=O)N1CCCCC1 | 9.13
4 | COc1ccc(S(=O)(=O)N2CC(CC(=O)O)c3ccccc32)cc1 (centres undefined) | 6.04
5 | CN1CCCC1CNC(=O)CCOc1ccc(Cl)cc1 (centres undefined) | -4.31
6 | CC(C)c1nccn1C1CCCN(C(=O)c2ccc3c(c2)OCO3)C1 (centres undefined) | 4.28
7 | Fc1ccccc1Cc1noc(CN2CCCC(CN3CCCC3)C2)n1 (centres undefined) | -12.3
8 | CCc1noc(CN2CCCN(C(C)=O)CC2)n1 | -1.25
9 | CC1CCN(S(=O)(=O)N2Cc3ccccc3C[C@H]2C(N)=O)CC1 | -6.64
10 | CC1CN(CC(=O)NC(C2CC2)C2CC2)CCN1Cc1nccn1C (centres undefined) | -6.48
11 | CC(C)n1ccnc1C1CCN(C(=O)c2ccccc2N(C)C)CC1 | 4.67
12 | Cc1cc(NC(=O)CN2CCn3c(nnc3C(C)C)C2)no1 | -1.11
13 | Fc1ccc(C2(CNC3=NCCN3)CCCC2)cc1 | 12.9
14 | CC(C)c1noc(CN(C)C(=O)c2ncn[nH]2)n1 | 6.2
15 | CCC(O)CN(Cc1ccccc1)S(=O)(=O)c1cnc(C)s1 (centres undefined) | -42.5
16 | CC(O)c1cccc(-n2c(CCC(=O)O)nc3ccccc32)c1 (centres undefined) | 2.16
17 | Cc1ccc2nc(C)cc(C(=O)N[C@H]3COC[C@@H]3N3CCOCC3)c2c1 | -42.2
18 | O=C(c1cc(F)ccc1O)N1CCN(C(=O)C2CCC2)CC1 | 1.22
19 | CCOc1cc(/C=C/c2ncc(C(=O)O)s2)cc(Cl)c1OC | 8.13
20 | Cc1nc(NCCC23CCCN2CCC3)cc(C2CCCNC2)n1 (centres undefined) | 7.98
21 | Cc1ccc(CN2CCC3(CCC(=O)N3CC(=O)N(C)C)CC2)s1 | -2.45

Row | Structure (SMILES) | cytotoxicity at 10 µM [%]
22 | N#Cc1ccc(CNC(=O)NC2CCN(CC(F)(F)F)C2)cc1 (centres undefined) | 7.06
23 | CCn1ncc(CN2CCc3nc(-c4cccnc4)nc(O)c3C2)c1C | -23.7
24 | COc1cccc(N2CC3(CCN(c4ccc(C)nn4)C3)CC2=O)c1 (centres undefined) | 6.62
25 | Cc1c(C(=O)N2CCN(c3ccccn3)CC2)n(C)c2ccc(Cl)cc12 | 3.95
26 | Cc1cc(CN2CCN(C(=O)NCc3ccc(C)s3)CC2)no1 | -2.84
27 | CCCc1nc(CN(CC)C(=O)c2ccc3c(c2)nnn3C)no1 | 9.43
28 | O=C(c1cccs1)N1CC[C@@H](N2CCOCC2)[C@@H]1Cc1ccccc1 | -81.6
29 | COc1cc(CSc2nnc(N)n2C2CC2)ccc1SC | -6.09
30 | Cc1nc2n(n1)CC(NCc1nc(-c3cccs3)no1)CC2 (centres undefined) | -1.66
31 | Cc1cc(C(=O)N2CCCC2)ccc1NS(C)(=O)=O | 0.535
32 | COCC1c2c(cnn2CC2CC2)CCN1Cc1ccsc1 (centres undefined) | 6.75
33 | CCc1cnc(N2CCOC(CCOC)C2)nc1 (centres undefined) | -3.88
34 | CC(C)N(C)[C@@H]1CCN(Cc2ccoc2)[C@H]1Cc1ccccc1 | -2.57
35 | CN(C)c1ccccc1CN1CCCCC1CNS(C)(=O)=O (centres undefined) | 0.212
36 | Cc1cc(CNCC2(O)CCOCC2)ccc1F | 6.71
37 | CC1CCCN(Cc2ccnc(-c3cccnc3)n2)C1 (centres undefined) | -6.57
38 | CCN1CCN(CC(O)c2ccc(F)cc2)CC1 (centres undefined) | -9.41
39 | CNS(=O)(=O)CC1CCCN1C(=O)c1ccc(C)c(C)c1 (centres undefined) | -6.93
40 | O=C(c1cccnc1)N1Cc2[nH]nc(COCCO)c2C1 | 13.3
41 | CC(C)(CO)Nc1c(NCc2ccccc2)c(=O)c1=O | -2.96
42 | OCCN1CCN(Cc2coc(-c3ccccc3Cl)n2)CC1 | -7.57

Row | Structure (SMILES) | cytotoxicity at 10 µM [%]
43 | Cn1c2c(ccc1=O)CC(Nc1ncc(F)cn1)CC2 (centres undefined) | -143
44 | CN(C)CCN1C(=O)CCCC12CCCN(C(=O)c1ccncc1)C2 (centres undefined) | -1.31
45 | O=C(NC1CC1)c1cccc(S(=O)(=O)NCCc2nc(C3CC3)no2)c1 | -0.714
46 | CCOCC(O)CN1CCN(C(=O)c2cc(C)ccc2F)CC1 (centres undefined) | 5.71
47 | Cc1cnc(C(=O)N2C[C@H]3CN(Cc4cccc(F)c4)C(=O)[C@H]3C2)cn1 | -85.7
48 | CCS(=O)(=O)Nc1ccc2[nH]c(C3CCC3)nc2c1 | -13.2
49 | N#Cc1ccc(S(=O)(=O)N2CSCC2C(=O)NCC(F)(F)F)cc1 (centres undefined) | -7.6
50 | N#Cc1ccc2c(c1)CN(C(=O)c1nc[nH]n1)C2c1cnco1 (centres undefined) | -2.6
51 | Cn1ncc2c(=O)[nH]c(CN3CCCC3c3cccs3)nc21 (centres undefined) | -4.43
52 | CS(=O)(=O)NCC1CCCCN1C(=O)c1cccc(C(F)(F)F)c1 (centres undefined) | -2.02
53 | COC(=O)CNC(=O)c1cccc(C(=O)N(C)c2ccccc2)c1 | 6.93
54 | CCC(Nc1nc(C)nc2c1cnn2C)c1ncnn1CC (centres undefined) | -7.17
55 | CCn1cc(C(=O)NCC(OC)c2cccc(Cl)c2)cn1 (centres undefined) | -8.87
56 | Cc1ccc(CNC(=O)c2nc3c(o2)CN(c2ncccn2)C3)o1 | -5.58
57 | Cc1csc(CNC(=O)N(C)Cc2nnc3n2CCC3)n1 | -4.75
58 | Cc1nn(C)c(N(C)C)c1CNCc1ccc(Cn2cccn2)cc1 | 3.73
59 | Cc1cc(CNC(=O)Cc2c(C)nc3cc(=O)[nH]n3c2C)no1 | -7.36
60 | Cc1nc(C2CCCN2Cc2cc(Cl)c3c(c2)OCCCO3)no1 (centres undefined) | 10.3
61 | COCC(=O)N1CCC2(CCCN(Cc3cnn(C)c3)C2)C1 (centres undefined) | -73.3
62 | CC1CCN(CCNC(=O)Nc2ccc(F)cc2Cl)CC1 | 4.68
63 | CN1CCCCC1c1ncc2c(n1)CCN(Cc1ccccc1Cl)C2 (centres undefined) | -1.67

Row | Structure (SMILES) | cytotoxicity at 10 µM [%]
64 | CCC(C)(CNC(=O)c1ccon1)NC(=O)c1ccon1 (centres undefined) | -0.903
65 | NC(=O)CSCCC(=O)N1CCCC1c1ccsc1 (centres undefined) | -13.6
66 | Cc1nn(C)c(C)c1C1CCCN1Cc1nc2ccccc2o1 (centres undefined) | -20.6
67 | O=C1CC(N2CCN(c3ccc(O)cc3)CC2)C(=O)N1Cc1cccs1 (centres undefined) | 5.77
68 | Cc1nn(CCO)c(C)c1-c1cc(C(C)(C)C)nc(N)c1C#N | 4.93
69 | CC(C)CNC(=O)C1(Cc2ccccc2-c2cccs2)CCNC1 (centres undefined) | -31.2
70 | CCN(Cc1nc2c(cnn2C)c(=O)[nH]1)Cc1cccs1 | 1.49
71 | O=C(CC1CCC1)N1CCCC(CO)(CC2CC2)C1 (centres undefined) | 7.18
72 | COC(=O)c1sccc1S(=O)(=O)NCCC(O)c1ccco1 (centres undefined) | -5.98
73 | CC(C)(O)CN1CCN(C(=O)c2cccc(CC#N)c2)CC1 | -13.4
74 | N#CC1COCCN1C(=O)c1ccc2[nH]cnc2c1 (centres undefined) | -2.87
75 | COc1cc(Cl)c(NCc2c(C)noc2C)cc1OC | 8.77
76 | Cc1cc(OCC(N)=O)ccc1NC(=O)C(C)Cc1ccccc1F (centres undefined) | -0.0944
77 | CC(C)c1nnc2n1CC(CNCc1cccnc1)CC2 (centres undefined) | 6.59
78 | N#Cc1cccnc1NCCNC(=O)N1CCCC(C(F)(F)F)C1 (centres undefined) | -3.76
79 | O=c1[nH]c(-c2ccc(F)c(F)c2)nc2c1CCNC2 | 2.06
80 | CC(C)(C)Oc1ccncc1NCc1cscn1 | 15.7
81 | Cc1cccc(-c2ncc(CNC(C)CO)cn2)c1 (centres undefined) | 2.16
82 | CC(C)(C)NS(=O)(=O)c1ccccc1CNCc1cccc(O)c1 | -7.43
83 | Cc1ccnc(NS(=O)(=O)c2cc(C(N)=O)n(C)c2)c1 | 0.814
84 | CCc1n[nH]c(C2CN(Cc3ncc(CC)o3)CCO2)n1 (centres undefined) | -9.79
